Data on five molecules can be found in publication PMC7105043 (Journal of the Chinese Medical Association, 2017).

One data set relates to A549 cells. The data set can be described thus: XTT cytotoxicity assay. As to conditions: XTT, 3 days; method says A549 cells, Table 1 says MDCK cells. The format is cell-based, human. The method in brief: (§1)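 Test compound serially diluted in complete MEM (10% heat-inactivated FBS) and added to A549 cells seeded at 1 × 10^4 cells/well and pre-incubated 24 h. Cells exposed 3 days at 35 °C, 5% CO2, then XTT reagent for 4 h. Absorbance read at 450 nm, reference 620 nm. Viability relative to untreated control (100%). Triplicate wells, at least three independent runs.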
On the technique in general: Formazan colour is commonly taken as a measure of viable cells.

The subject of data set [1] is pandemic influenza A (H1N1) virus (A/California/07/2009). The data set can be described thus: microbe, parasite or virus in culture. The class given is cell-based.
The subject of data set [2] is pandemic influenza A (H1N1) virus. The format is cell-based.
Data set [3] shares this test system. The class given is cell-based. This is another data set of the same source.
Data set [4] shares this test system. The format is cell-based. The source holds these as a separate data set.
A short description of another data set: XTT cytotoxicity assay. The format is cell-based, human. Conditions: dog, MDCK cells. In short, it runs like this:
as §1

For data set [5], the system named is H1N1 A/Puerto Rico/8/34-NS116-GFP. Conditions: ref 25 (Theisen et al); cited from earlier work.
The conditions of data set [6]: ref 25 (Theisen et al); cited from earlier work.

The structures appear in SMILES notation. In brackets after ≈: the same amount, converted by molar mass.

Take `O.Oc1cc(O)c2c(c1)O[C@H](c1ccc(O)c(O)c1)[C@@H](O)C2` [catechin]: the “XTT cytoxicity (CC50)” value in the data set with A549 cells is more than 100 µg/mL. For the same molecule, in data set [1], the “Plaque inhibition (EC50)” value worked out at 18.4 ± 0.7 µg/mL. In data set [1] (25 μg/mL), the “reduction of viral production (plaque assay)” value was “approximately 50%”. In addition, in data set [2], the “EC50 (XTT viability of infected cells, Fig. 1)” value was 10 to 25 µg/mL and the “protective effect against virus infection (cell viability)” value was “protective effects”. The “inhibition of viral RNA synthesis (qRT-PCR)” value in data set [3] is reported as “significant inhibition”. In addition, in data set [4], the “green fluorescence (viral glycoprotein foci)” value is reported as “decreased in a dose-dependent manner”.

By EC50 is commonly meant the concentration giving half of the maximal effect. Regarding `O=C(O)c1cc(O)c(O)c(O)c1` [gallic acid], in the data set “XTT cytotoxicity assay”, the CC50 at 3 days amounted to 22.1 ± 0.6 µg/mL (≈ 130 µM). The “reduction of viral production (plaque assay)” value in data set [1] (2.5 μg/mL) is on record as “approximately 50%”. In addition, the half-maximal effective concentration (EC50) in data set [1] (Influenza A virus, H1N1, 72 h, read-out: Plaque inhibition (EC50)) was 2.6 ± 0.07 µg/mL (≈ 15.3 µM); in data set [5] it was 50.8 µM. Besides, the “protective effect against virus infection (cell viability)” value in data set [2] is on record as “protective effects”. In data set [3], the “inhibition of viral RNA synthesis (qRT-PCR)” value is given as “significant inhibition”. The “green fluorescence (viral glycoprotein foci)” value in data set [4] was “decreased in a dose-dependent manner”. In addition, the CC50 in data set [6] is 770 µM.

Regarding `O=c1c(O)c(-c2ccc(O)cc2)oc2cc(O)cc(O)c12` [kaempferol], in “XTT cytotoxicity assay”, the CC50 at 3 days was more than 100 µg/mL.

As to `O=c1c(O)c(-c2ccc(O)c(O)c2)oc2cc(O)cc(O)c12` [quercetin hydrate], the CC50 at 3 days in the data set “XTT cytotoxicity assay” is more than 100 µg/mL.

In turn, `C[C@@H]1O[C@@H](OC[C@H]2O[C@@H](Oc3c(-c4ccc(O)c(O)c4)oc4cc(O)cc(O)c4c3=O)[C@H](O)[C@@H](O)[C@@H]2O)[C@H](O)[C@H](O)[C@H]1O` [rutintrihydrate, rutin trihydrate] returned a CC50 at 3 days in “XTT cytotoxicity assay” of more than 100 µg/mL.
